The test system of data set [1] is Rattus norvegicus. Briefly: Acute toxicity in sc dosed albino rat. In kind it is organism-based. To be noted: in vivo. In a few lines:
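Male albino rats were injected with increasing doses of each agent. LD50 and LD90, the doses killing 50% and 90% of the animals, were calculated by a published method.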

The test system of data set [2] is Rattus norvegicus. The experiment in a line: Inhibition of 5-alpha-reductase activity in sc dosed Sprague-Dawley rat assessed as effect on serum steroid level administered on postnatal third day measured after 7 weeks of age by radioimmunoassay. In kind it is functional. In a few lines:
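Male Sprague–Dawley rats, 12 per group, given compound sc in 5% Tween 80 in water from postnatal day 3 until 7 weeks of age. Vehicle-treated negative control; anastrozole as positive control. Serum testosterone and DHT measured by RIA after ether extraction, using specific antisera and tritiated tracer, 24 h at 4 °C. Levels read from a standard curve and compared with vehicle controls to give ED50.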

In data set [3] the test system is Rattus norvegicus. Briefly: Inhibition of 5-alpha-reductase activity in sc dosed Sprague-Dawley rat assessed as effect on serum steroid level administered on postnatal third day measured after 7 weeks of age by radioimmunoassay relative to anastrozole. The format is functional.

For `CCOC(=O)C1=NN(c2ccc(C)cc2)C2=NC3=C(CN(CC)C/C3=C\c3ccc(C)cc3)C(c3ccc(C)cc3)N12` (configuration not stated), in data set [1], the LD50 – broadly, the dose expected to kill half of the subjects tested – turned out to be 224.33 µg/kg and the LD90 was found to be 514.33 µg/kg. Further, the ED50 (in general, the dose that gives a 50% effect, or the effect in half of the subjects) in data set [2] worked out at 1 µg/kg. Also, the “fold change (FC)” value in data set [3] turned out to be 1.09.
In the same order, the values of `CCN1CC2=C(N=C3N(c4ccc(C)cc4)N=C(C(=O)Nc4ccccc4)N3C2c2ccc(C)cc2)/C(=C/c2ccc(C)cc2)C1` (configuration not stated) are 236.28 µg/kg, 417.34 µg/kg, 0.925 µg/kg and 1.178.
In data set [1], `CCN1CC2=C(N=C3N(c4ccccc4)N=C(C(=O)Nc4ccccc4)N3C2c2ccc(C)cc2)/C(=C/c2ccc(C)cc2)C1` (configuration not stated) had a 50% lethal dose (LD50) of 6534.45 µg/kg and an LD90 of 1950.12 µg/kg. The ED50 in data set [2] worked out at 0.432 µg/kg. Further, in data set [3], the “fold change (FC)” value came out at 2.523.
On the same counts, the results for `CCN1CC2=C(N=C3N(c4ccc(Cl)cc4)N=C(C(C)=O)N3C2c2ccc(C)cc2)/C(=C/c2ccc(C)cc2)C1` (configuration not stated) are 312.34 µg/kg, 735.34 µg/kg, 0.856 µg/kg and 1.273.
As for `CCN1CC2=C(NC(=S)NC2c2ccc(C)cc2)/C(=C/c2ccc(C)cc2)C1` (configuration not stated), in data set [1], the LD50 was 222.23 µg/kg and the LD90 was 434.76 µg/kg. Besides, in data set [2], the ED50 was 1.88 µg/kg. Moreover, the “fold change (FC)” value in data set [3] is 0.5798.
On the same counts, the results for `CCN1CC2=C(N=C3N(c4ccccc4)N=C(C(C)=O)N3C2c2ccc(C)cc2)/C(=C/c2ccc(C)cc2)C1` (configuration not stated) are 257.23 µg/kg, 419.23 µg/kg, 0.911 µg/kg and 1.196.
On the same counts, the results for `CCN1C/C(=C\c2ccc(C)cc2)c2nc3[nH]c(=S)[nH]c(=O)c3c(-c3ccc(C)cc3)c2C1` are 447.88 µg/kg, 937.34 µg/kg, 0.795 µg/kg and 1.371.
In the same order, the values of `CCN1C/C(=C\c2ccc(C)cc2)c2nc3nc4n(c(=O)c3c(-c3ccc(C)cc3)c2C1)C(=O)CS4` are 516.56 µg/kg, 1148.5 µg/kg, 0.766 µg/kg and 1.423.
Consider `CCOC(=O)C1=NN(c2ccc(Cl)cc2)C2=NC3=C(CN(CC)C/C3=C\c3ccc(C)cc3)C(c3ccc(C)cc3)N12` (configuration not stated), for which the ED50 in data set [2] was 0.441 µg/kg. In data set [3], the “fold change (FC)” value worked out at 2.472.
Consider `CC(C)(C#N)c1cc(Cn2cncn2)cc(C(C)(C)C#N)c1` [ANASTROZOLE], for which, in data set [1], the LD50 worked out at 2.415 µg/kg and the LD90 came to 3.69 µg/kg. Besides, in data set [2], the ED50 was 1.09 µg/kg.

The record behind these values is ChEMBL document CHEMBL1275277, “Synthesis of bioactive polyheterocyclic ring systems as 5α-reductase inhibitors” (Eur J Med Chem, 2010).
